# An excerpt weighted towards active compounds, which were near 3.5% of everything screened.
# PAFAH1B2 inh = PAFAH1B2 enzyme inhibitors, primary screen, biochemical, fluorescence polarization, human. AID 492953, 2010. recombinant PAFAH1B2, FP-rhodamine activity probe. inhibition, % at 3.39 µM. Platelet-activating factor acetylhydrolase IB subunit alpha2 (Homo sapiens), P68402. hit rate 1.2% among 340,000;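 active means inhibition above the mean of all tested compounds plus 3 SD, cut at about 24% in these data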;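 further: 0% = enzyme with DMSO and 100% = wells lacking PAFAH1B2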
# PAFAH2 inh = PAFAH2 enzyme inhibitors, primary screen, biochemical, fluorescence polarization, human; Platelet-activating factor acetylhydrolase 2, cytoplasmic (Homo sapiens), Q99487; recombinant PAFAH2, FP-rhodamine activity probe; inhibition, % at 3.39 µM; hit rate 0.99% among 340,000; AID 492956, 2010;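 active means inhibition above the mean over all tested compounds plus 3 SD, cut at about 30% in these data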;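 further: inhibitors block probe labeling of enzyme so polarization drops; 0% = enzyme with DMSO and 100% = wells lacking PAFAH2 protein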
# PREPL inh = PREPL enzyme inhibitors, primary screen, biochemical, fluorescence polarization; Prolyl endopeptidase-like (Homo sapiens), Q4J6C6; recombinant PREPL, fluorescence polarization activity-based probe; inhibition, % at 5.96 µM; hit rate 0.68% among 320,000; AID 2751, 2010; in the data active means inhibition above about 43%;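 further: 0% = enzyme with DMSO and 100% = wells lacking enzyme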
# PAFAH1B3 FP inh = PAFAH1B3 enzyme inhibitors, primary screen, biochemical, fluorescence polarization, human; Platelet-activating factor acetylhydrolase IB subunit alpha1 (Homo sapiens), Q15102; recombinant PAFAH1B3, FP-rhodamine probe; inhibition, % at 3.39 µM; hit rate 0.28% among 340,000; AID 492972, 2010;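 active means inhibition above the screen-wide average of all tested compounds plus 3 SD, cut at about 25% in these data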;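 further: 0% = enzyme with DMSO only and 100% = wells lacking PAFAH1B3 protein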
# Target sequence (Q15102 whole entry, looked up): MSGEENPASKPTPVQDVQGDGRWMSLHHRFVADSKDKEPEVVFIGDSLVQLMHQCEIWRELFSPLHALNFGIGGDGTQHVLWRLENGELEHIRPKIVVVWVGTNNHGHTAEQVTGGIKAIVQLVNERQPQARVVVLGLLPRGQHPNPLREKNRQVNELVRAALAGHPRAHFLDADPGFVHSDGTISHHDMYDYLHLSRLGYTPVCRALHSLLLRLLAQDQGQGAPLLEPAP
# pPAFAH FP inh = pPAFAH enzyme inhibitors, primary screen, biochemical, fluorescence polarization, human. hit rate 1.5% among 330,000. Platelet-activating factor acetylhydrolase (Homo sapiens), Q13093. recombinant pPAFAH, FP-rhodamine probe fluorescence polarization. inhibition, % at 3.39 µM;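 active means inhibition above the mean inhibition across the screen plus 3 SD, cut at about 25% in these data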;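 further: inhibitors block binding of the rhodamine activity-based probe so polarization drops; 0% = enzyme with DMSO and 100% = wells lacking pPAFAH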
# Target sequence (Q13093 whole entry, looked up): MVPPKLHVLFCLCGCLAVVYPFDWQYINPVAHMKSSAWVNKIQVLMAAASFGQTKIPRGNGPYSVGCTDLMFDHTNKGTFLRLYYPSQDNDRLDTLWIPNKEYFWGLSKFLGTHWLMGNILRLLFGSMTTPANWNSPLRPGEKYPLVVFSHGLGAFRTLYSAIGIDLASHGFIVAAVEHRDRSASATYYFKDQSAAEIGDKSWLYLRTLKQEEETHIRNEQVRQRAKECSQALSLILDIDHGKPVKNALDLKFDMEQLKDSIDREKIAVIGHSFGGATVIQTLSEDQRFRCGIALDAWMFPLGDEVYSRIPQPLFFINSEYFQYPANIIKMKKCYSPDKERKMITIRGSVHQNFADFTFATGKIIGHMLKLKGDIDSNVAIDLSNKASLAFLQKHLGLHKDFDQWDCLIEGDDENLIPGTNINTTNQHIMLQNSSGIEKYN
# Apaf-1 inh = inhibitors of human Apaf-1 apoptosome, primary screen, biochemical, DEVD-Rh110 fluorescence, uHTS; Apoptotic protease-activating factor 1 (Homo sapiens), O14727; reconstituted apoptosome caspase-3 activity; inhibition, % at 20 µM; hit rate 0.71% among 330,000; AID 489030, 2010; active means inhibition of at least 40% at 20 µM;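 further: plate controls were DMSO wells for no effect and DEVD-CHO caspase inhibitor wells for full effect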
#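 detection = Rh110 fluorescence intensity | test system = biochemical Apaf-1 apoptosome reconstitution | also added = cytochrome c and DEVD-Rh110 substrate | schedule = 30 min plus 50 min, RT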
# PAFAH2 confirm = PAFAH2 enzyme inhibitors, confirmation, biochemical, fluorescence polarization, human. shares compounds with PAFAH2 inh. recombinant PAFAH2, FP-rhodamine activity probe. inhibition, % at 3.39 µM. hit rate 65% among 2,300. AID 493030, 2011;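 active means mean inhibition over three repeats above a set limit taken from the earlier primary screen, cut at about 30% in these data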;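 further: inhibitor blocks binding of rhodamine activity probe so polarization falls; 0% = enzyme with DMSO and 100% = wells lacking PAFAH2 protein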
# PAFAH1B3 confirm = PAFAH1B3 enzyme inhibitors, confirmation, biochemical, fluorescence polarization, human | recombinant PAFAH1B3, FP-Rh activity-based probe | inhibition, % at 3.39 µM | shares compounds with PAFAH1B3 FP inh | hit rate 30% among 390;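 active means average inhibition over triplicate runs above the hit cutoff set in the earlier primary screen, cut at about 25% in these data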;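 further: 0% = enzyme with DMSO and 100% = wells lacking PAFAH1B3 protein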
# Active calls of the source: *; . = no result shown.
SMILES,PAFAH1B2 inh,PAFAH2 inh,PREPL inh,PAFAH1B3 FP inh,pPAFAH FP inh,Apaf-1 inh,PAFAH2 confirm,others
Cc1ccc(S(=O)(=O)Nc2cc(C(=O)N3CCC4(CC3)OCCO4)ccc2N2CCCCC2)cc1,7.2,59.7*,12.6,3.1,21.2,15.4,49.1*,
CN1C(=O)C(=Cc2ccc(SC3CCCCC3)o2)C(=O)N(C)C1=O,20.1,29.7*,3.6,-2.2,11.7,0.3,33.2*,
N#Cc1ncc(N=Cc2ccc(N(CCCl)CCCl)cc2)s1,16.1,0.7,.,11.1,.,.,.,
COc1ccc(-c2nn(Cc3ccccc3)cc2C(=O)NC2CC2)cc1OC,-4.4,-2.9,9.0,-1.4,-2.5,5.4,.,
COC(=O)C1=C(c2ccc(OC(F)(F)F)cc2)C[C@@H]2CC[C@H]1N2C(=O)NCc1cc(C)oc1C(F)(F)F,3.4,-4.5,6.9,9.4,7.8,14.1,.,
COc1ccc(/C=C2/C(=O)N(Cc3ccco3)C(=O)N(C(C)C)C2=O)cc1,0.6,30.0*,3.0,0.8,11.1,16.8,-0.6,
Cc1c(C(c2ccc(Cl)cc2Cl)c2c(O)c3ccccc3oc2=O)c(=O)n(-c2ccccc2)n1C (configuration not stated),2.5,39.0*,0.1,2.9,2.0,-5.5,33.1*,
Cc1cc(C)c2c(c1)-c1cc(C)nn1C(c1cccnc1)N2 (configuration not stated),3.7,2.9,-8.3,-0.1,4.0,6.4,.,
CN(C)[C@@H]1C(=O)C(C(N)=O)=C(O)[C@@]2(O)C(=O)C3=C(O)c4c(O)cccc4[C@@](C)(O)C3C[C@@H]12 (some centres not stated),15.8,20.8,-14.9,29.7*,31.9*,-12.1,.,PAFAH1B3 confirm=13.0
Cn1cccc1/C=C1\C(=O)NC(=O)N(Cc2ccccc2Cl)C1=O,1.9,30.5*,.,3.1,.,.,10.6,
CN(C(=O)Oc1ccc(F)cc1)c1ccccc1,4.8,-2.5,-0.9,8.1,7.9,5.0,.,
COc1ccc(-c2nc3ccccc3c(=O)o2)cc1,2.9,78.1*,6.5,-2.6,-3.9,-8.5,70.8*,
O=C(COc1ccccc1)Nc1ccc(Cl)cc1C(=O)c1ccccc1,-1.4,-2.5,-4.8,-1.7,5.3,8.9,.,
O=C1NC(=S)N(c2ccccc2)C(=O)/C1=C/c1ccco1,1.9,30.0*,-3.2,5.9,24.0,8.5,58.8*,
COc1cc(N)c(Cl)cc1C(=O)NC1CN2CCC1CC2 (configuration not stated),.,.,-2.1,.,-0.7,-5.1,.,
CCN(CC)c1ccc(/C=C2/C(=O)NC(=O)N(Cc3ccco3)C2=O)cc1,-0.5,7.0,-10.9,-10.8,10.2,-0.5,.,
CN(C)c1ccc(/C=C2/C(=O)NC(=O)N(Cc3ccco3)C2=O)cc1,0.1,8.8,-7.5,10.0,8.6,0.2,.,
Cn1cc(C(=O)OCC(=O)NC2CCCC2)c2ccccc21,-1.5,58.7*,0.7,-0.1,5.0,0.9,37.0*,
O=C(c1cc2c(s1)-c1ccccc1OC2)N1CCC2(CC1)OCCO2,3.8,30.6*,8.8,1.7,18.8,9.3,18.1,
CC(=O)Nc1ccc(C(=O)OCC(=O)Nc2ccc(Cl)cc2C(=O)c2ccccc2)cc1,-8.6,68.6*,-12.4,-6.6,-7.5,7.7,73.0*,
CC1=C2[C@H]3OC(=O)[C@@H](C)[C@@H]3CC[C@@]2(C)C=CC1=O,-3.0,-6.4,1.8,7.9,2.7,-3.6,.,
CSc1ccc(C(c2c(O)c3ccccc3oc2=O)c2c(C)n(C)n(-c3ccccc3)c2=O)cc1 (configuration not stated),2.8,39.5*,3.2,10.9,5.7,-6.4,27.4,
CC(=O)Nc1ccc(C(c2c(O)c3ccccc3oc2=O)c2c(C)n(C)n(-c3ccccc3)c2=O)cc1 (configuration not stated),0.3,-3.2,0.9,-1.3,0.9,-4.0,.,
Cc1cccc(NC(=O)COC(=O)c2cc(C)n(C3CC3)c2C)c1,7.7,40.1*,6.0,1.7,4.7,20.4,2.0,
CC(C)[C@H]1C(=O)N2CCC[C@H]2[C@]2(O)O[C@](NC(=O)[C@@H]3C=C4c5cccc6[nH]cc(c56)C[C@H]4N(C)C3)(C(C)C)C(=O)N12,6.2,-0.9,46.1*,31.5*,20.9,94.8*,.,PAFAH1B3 confirm=8.7
SMILES,PAFAH1B2 inh,PAFAH2 inh,PREPL inh,PAFAH1B3 FP inh,pPAFAH FP inh,Apaf-1 inh,PAFAH2 confirm,others
O=C(COC(=O)c1ccc(O)cc1)Nc1ccc(Cl)cc1C(=O)c1ccccc1,2.2,63.3*,-8.4,0.8,5.1,14.2,60.8*,
Cc1cc(C)[n+](C2C3CC4CC(C3)CC2C4)o1 (configuration not stated),3.9,-2.7,9.2,10.6,-4.0,-18.8,.,
O=C(CN1CC(c2ccccc2)CC1=O)Nc1ccccc1 (configuration not stated),-1.7,43.7*,3.1,1.3,-0.1,1.5,24.7,
COC(=O)C1C2c3ccccc3C(c3ccccc32)C1(C)C(=O)OC (configuration not stated),7.6,-3.9,.,4.7,.,.,.,
Cc1c(C(c2ccc(Br)cc2)c2c(O)c3ccccc3oc2=O)c(=O)n(-c2ccccc2)n1C (configuration not stated),1.4,2.7,-4.0,3.3,1.2,3.3,.,
CC(=O)Nc1cc(C(=O)N2CCC3(CC2)OCCO3)ccc1S(=O)(=O)c1ccc(C)cc1,-3.4,7.5,11.7,9.1,4.4,-1.4,.,
O=C(CNS(=O)(=O)c1ccc(Br)s1)N1CCC2(CC1)OCCO2,10.6,35.7*,-0.4,7.6,6.7,-3.5,18.1,
Cc1cc(C)cc(N2C(=O)NC(=O)/C(=C\c3cccn3-c3ccccc3)C2=O)c1,17.8,46.1*,-6.2,-5.4,4.7,3.1,33.8*,
Cc1cc(/C=C2/C(=O)NC(=O)N(Cc3ccco3)C2=O)c(C)n1-c1ccccc1,10.0,32.7*,-0.7,12.1,11.8,-52.9,23.1,
O=C(c1ccc(CNS(=O)(=O)c2ccc(Br)cc2)cc1)N1CCC2(CC1)OCCO2,1.8,1.2,7.7,5.5,9.8,-0.2,.,
Nc1ccc(Cl)c(Cl)c1,4.2,-11.4,.,5.2,.,.,.,
Cn1cccc1/C=C1\C(=O)NC(=O)N(CCC2=CCCCC2)C1=O,4.2,25.5,.,0.9,.,.,.,
COc1ccc(-n2c(-c3ccc(C)cc3)nc3ccccc3c2=O)cc1,4.7,1.4,12.9,3.5,4.5,6.6,.,
CN1C[C@H](CO)C=C2c3cccc4[nH]cc(c34)C[C@H]21,3.4,5.3,42.4,8.7,7.0,29.7,.,

# Assay outcomes from PubChem.
